VIM-2 inh – inhibitors of Pseudomonas aeruginosa VIM-2 metallo-beta-lactamase. purified VIM-2, nitrocefin hydrolysis, epi-absorbance fluorescence. 290,000 tested, 0.89% active. inhibition, % at 5.6 µM;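 active = inhibition above the mean of all tested compounds plus 3 SD, cutoff set per screening run, cut at about 7.5% in these data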;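 also: red hydrolysis product quenches plate fluorescence so inhibitors raise well fluorescence; 0% = enzyme with DMSO and 100% = DMSO without enzyme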
IMP-1 inhibitor – blocks Pseudomonas aeruginosa IMP-1 metallo-beta-lactamase; AID 1556; inhibition, % at 5.6 µM; 290,000 tested, 0.45% active; purified IMP-1, nitrocefin hydrolysis, epi-absorbance fluorescence;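 active = inhibition above the mean plus 3 SD of all compounds in the same screening run, cut at about 4.5% in these data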;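 also: 0% = IMP-1 with DMSO and 100% = DMSO wells lacking enzyme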
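System: purified IMP-1 / Input: IMP-1 dispensed at 0.2 nM / Medium: 50 mM HEPES pH 7.1, 50 µM ZnSO4, 0.05% Brij 35 / Timing: 15 min enzyme–compound preincubation, then 25 min nitrocefin reaction, 25 °C / Technique: plate fluorescence quenching by hydrolysis product, ex 480/em 530 nm / Repeats: singlicate testing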
MEKK2 mut-MEK5 – signal of MEK5 binding to mutant human MEKK2 PB1 domain; percent response, % at 10 µM; bead flow cytometry, Alexa488-MEK5 binding to MEKK2 mutant; 290,000 tested, 0.35% active; AID 1530; in the data active = percent response above about 24%, passing the limit was not always enough
MEKK3 PB1 HTS – modulators (inhibitors or enhancers) of MEK5 binding to human MEKK3 PB1 domain; Q99759; bead-based flow cytometry, Alexa488-MEK5 binding to MEKK3; actives lie on both sides; 0 = blocked by unlabeled MEK5, 100 = vehicle; binding response (% of control), % at 10 µM; 290,000 tested, 1.4% active;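 active = binding response more than 3 SD above or below the average of its plate-row segment, actives on both sides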;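 also: Alexa488 bead fluorescence after subtracting the streptavidin-only scavenger bead signal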
Target sequence (Q99759 whole entry, looked up, the tested form may be a part): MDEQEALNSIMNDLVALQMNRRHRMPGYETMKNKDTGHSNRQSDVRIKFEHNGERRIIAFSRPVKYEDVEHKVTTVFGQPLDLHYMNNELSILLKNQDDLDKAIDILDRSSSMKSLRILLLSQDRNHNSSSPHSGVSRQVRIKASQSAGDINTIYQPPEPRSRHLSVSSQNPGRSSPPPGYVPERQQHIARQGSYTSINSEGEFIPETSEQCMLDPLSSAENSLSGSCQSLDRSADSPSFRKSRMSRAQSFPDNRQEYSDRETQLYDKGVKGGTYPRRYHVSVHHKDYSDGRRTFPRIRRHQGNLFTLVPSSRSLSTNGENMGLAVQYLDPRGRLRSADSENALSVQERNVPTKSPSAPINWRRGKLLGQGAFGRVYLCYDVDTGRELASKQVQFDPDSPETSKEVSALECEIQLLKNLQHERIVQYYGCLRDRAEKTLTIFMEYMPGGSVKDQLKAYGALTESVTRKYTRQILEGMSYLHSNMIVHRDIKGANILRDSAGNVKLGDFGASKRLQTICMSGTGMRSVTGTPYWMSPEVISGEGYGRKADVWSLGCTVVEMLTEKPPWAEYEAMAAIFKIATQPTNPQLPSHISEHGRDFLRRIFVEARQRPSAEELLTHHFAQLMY
MEKK2 WT-MEK5 – raises or lowers MEK5 binding to wildtype human MEKK2 PB1 domain; 290,000 tested, 1.1% active; AID 1531; binding response (% of control), % at 10 µM; Q9Y2U5; bead flow cytometry, Alexa488-MEK5 binding to MEKK2 WT; actives lie on both sides; in the data active = binding response below about 67% or above about 130%
MEKK2wt confirm – raises or lowers MEK5 binding to wildtype human MEKK2, retest. 5,900 tested, 2.4% active. bead flow cytometry, Alexa488-MEK5 binding to MEKK2 WT; actives lie on both sides. shares compounds with MEKK3 PB1 HTS. AID 1892. binding response (% of control), % at 10 µM; in the data active = binding response below about 16% or above about 210%; inactive = in between
MEKK2mut-MEK5 – signal of MEK5 binding to mutant human MEKK2, retest | shares compounds with MEKK3 PB1 HTS | bead flow cytometry, Alexa488-MEK5 binding to MEKK2 mutant | percent response, % at 10 µM | 5,900 tested, 2% active | AID 1893; in the data active = percent response mostly above about 71%, no sharp cut-off; inactive = mostly below about 38%;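 also: higher means compound restores mutant binding toward wildtype level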
MEKK3 confirm – MEKK3-MEK5 PB1 inhibition, single concentration confirmation; shares compounds with MEKK3 PB1 HTS; bead flow cytometry, Alexa488-MEK5 binding to MEKK3; hits give low values; binding response (% of control), % at 10 µM; 5,900 tested, 1.8% active; AID 1894;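 active = binding response below 72% of control, or above a set upper limit, though filed actives all read lower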;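 also: 100% = DMSO only wells and 0% = binding blocked by excess unlabeled MEK5; lower values mean stronger disruption of MEK5 binding to MEKK3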
Active calls of the source: *; nt = not tested or not shown; [ ] = remark or other dose. An excerpt weighted towards active compounds, which were near 3.4% of everything screened.

SMILES	VIM-2 inh	IMP-1 inhibitor	MEKK2 mut-MEK5	MEKK3 PB1 HTS	MEKK2 WT-MEK5	MEKK2wt confirm	MEKK2mut-MEK5	MEKK3 confirm
Cc1ccc2nc(=O)c(NNc3ccccc3)cnc2c1	-2	-4	-1	98	97	nt	nt	nt
Cc1sc2nc(CN3CCCC3)nc(N3CCN(S(=O)(=O)c4cccs4)CC3)c2c1C	1	-1	4	103	145*	141	36	109
Cc1cccc(C(=O)Nc2nnc(C3=COCCO3)o2)c1	-2	-1	-2	103	106	nt	nt	nt
CCOc1ccccc1C1CC(c2cccs2)=NN1S(C)(=O)=O (configuration not stated)	-2	-3	-5	2.0*[inhibitor]	76	89	-7	89
CN(C)S(=O)(=O)c1ccc(NC(=O)C2CC3C=CC2C3)cc1 (configuration not stated)	-3	-3	-46	3.0*[inhibitor]	9.0*[inhibitor]	92	-16	79
O=C1NC(=S)N/C1=C/c1cccn1-c1ccc([N+](=O)[O-])cc1	2	-2	-9	97	89	nt	nt	nt
CCOC(=O)N(NC(=O)C(O)(c1ccccc1)c1ccccc1)c1ccccc1	-2	-1	13	99	108	nt	nt	nt
OCCCCNCc1ccc(OCc2ccc(Cl)cc2)cc1	2	0	37*	108	181*	107	3	101
CCC1=NN(S(=O)(=O)c2ccc(C)cc2)C(O)(C(F)(F)F)C1 (configuration not stated)	-3	-1	1	128*	114	102	-2	105
CC1CCCN(C(=O)C2CCN(CCCc3ccccc3)CC2)C1 (configuration not stated)	-2	-4	-5	79*[inhibitor]	98	99	-2	94
CCN(CC)CCCNC(=O)c1cc(-c2ccccc2)c(N2CCCCC2)s1	-2	-3	26*	105	161*	162	41	107
O=C(CSc1ccc2ccccc2n1)c1ccc2c(c1)OCO2	-2	-3	5	106	103	nt	nt	nt
CC(C)n1c(SCC(=O)N2c3ccccc3Sc3ccccc32)nc2c1c(=O)n(C)c(=O)n2C	-2	-4	-21	1.0*[inhibitor]	-3.0*[inhibitor]	99	-3	104
COc1ccc(OC)c(NC(=O)CSc2nnnn2-c2ccc3c(c2)OCO3)c1	-3	-3	12	128*	116	98	-2	96
O=C(CCSCCC(=O)NCCN1CCOCC1)NCCN1CCOCC1	-5	-4	-4	81*[inhibitor]	89	97	1	99
COC(=O)[C@@H](NC(=O)N1CCN(C(=O)C2COc3ccccc3O2)CC1)C(C)C (some centres not stated)	-2	-1	0	100	99	nt	nt	nt
Cc1ccc(OCCCCN2CCc3ccccc3C2)c(C)c1	-3	-2	18	116	139*	104	0	99
CCOc1nc(N(C)C)nc(-n2nnc(C(C)=O)c2C)n1	-2	-1	7	108	117	nt	nt	nt
Cc1ccc(C(=O)N/C(=C\c2ccc(Br)cc2)c2nc(=S)[nH][nH]2)cc1	-2	-1	-10	97	65*[inhibitor]	82	-15	96
CC1(C)OC(C(N)=O)C(C(N)=O)O1 (configuration not stated)	-2	-5	6	106	104	nt	nt	nt
O=C(Nc1ccon1)c1ccc(Cl)s1	1	-1	4	98	98	nt	nt	nt
Cc1ccsc1/C=C(/C#N)C(=O)NCc1ccccc1	-4	-2	58*	108	112	99	-3	101
CCCCNC(=O)c1c(O)c2cccc3c2n(c1=O)CCC3	-3	-3	4	103	103	nt	nt	nt
COCCCN1C(=O)C(=O)/C(=C(/O)c2ccc(OC)cc2)C12C(=O)N(C)c1ccccc12 (configuration not stated)	-3	-3	2	1.0*[inhibitor]	-3.0*[inhibitor]	104	4	101
CC(=O)C1=C(C)NC(SCC(=O)c2ccc(F)cc2)=C(C#N)C1c1ccco1 (configuration not stated)	-2	-3	-3	89	87	nt	nt	nt
SMILES	VIM-2 inh	IMP-1 inhibitor	MEKK2 mut-MEK5	MEKK3 PB1 HTS	MEKK2 WT-MEK5	MEKK2wt confirm	MEKK2mut-MEK5	MEKK3 confirm
Cc1ccc(-n2nc3c(c2NC(=O)c2ccc(OC(C)C)cc2)CS(=O)C3)cc1 (configuration not stated)	-1	-1	-2	98	103	nt	nt	nt
CCOC(=O)C1Nc2ccccc2C2c3ccccc3CC12 (configuration not stated)	nt	nt	-1	88	96	nt	nt	nt
CCC(C)(C)c1ccc(OCCCC[n+]2ccc(C)cc2)c(C(C)(C)CC)c1	-4	-4	56*	103	189*	181	37	107
Cc1ccc2c(c1)c1c3n2CCN(CC(O)CNC(C)C)C3CCC1 (configuration not stated)	6	1	12	107	169*	119	4	98
C#CCOCCOCCOCCNc1nc(N2CCN(C(=O)[C@H](Cc3ccc(O)cc3)n3cc([C@@H](N)C(C)CC)nn3)CC2)nc(N2CCN(C(=O)[C@H](Cc3cc4ccccc4[nH]3)n3cc([C@@H](N)Cc4ccc(O)cc4)nn3)CC2)n1 (some centres not stated)	nt	nt	6	106	169*	241*	125*	113
C/C(=N\NC(=O)c1cccnc1)c1nnn(-c2nonc2N)c1C	1	-2	0	126	113	nt	nt	nt
COCCN1C(=S)N[C@@H](c2cccc(F)c2)C(C(=O)OC)=C1C	-1	-3	37*	104	147*	144	47	104
COC(=O)c1cc(-c2cccs2)nn1-c1ccccc1	1	-2	-7	99	87	nt	nt	nt
Cc1ccc(S(=O)(=O)NCC(=O)N(CC(=O)NCc2ccco2)Cc2cccs2)cc1	-4	-2	3	105	105	nt	nt	nt
O=C(NS(=O)(=O)c1ccc(Cl)s1)c1ccccc1	-2	-3	23	112	193*	115	9	103
O=C(Nn1cnnc1)c1cc(-c2cccc(Br)c2)nc2ccccc12	-3	-1	-3	105	104	nt	nt	nt
CCOc1ccc2nc(N(CCCN(C)C)C(=O)c3ccc(S(=O)(=O)N4CCc5ccccc5C4)cc3)sc2c1	-1	-2	20	103	168*	176	39	102
